According to the EternaBench riboswitch data:

System: MS2 coat protein
Test: apparent Kd, MS2 coat protein; higher = weaker binding; RNA-MaP array; FMN 200 µM where present
How it was run: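 Apparent Kd: the median of filtered binding-curve fits from single clusters. Designs were transcribed on Illumina sequencing-chip clusters by stalled E. coli RNA polymerase and titrated with SNAP-549-labelled MS2 coat protein from 0.7 or 1.5 nM, doubling to 3 µM, in 100 mM Tris-HCl pH 7.5, 80 mM KCl, 4 mM MgCl2, BSA, DTT, yeast tRNA and Tween-20. Each series ran without and then with constant ligand, and green signal was normalised to red-channel RNA signal and control-cluster median Fmax.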

[1] = designed as: OFF switch for flavin mononucleotide, no ligand
[2] = ligand present: flavin mononucleotide, designed as: OFF switch for flavin mononucleotide
[3] = designed as: ON switch for flavin mononucleotide, no ligand
[4] = ligand present: flavin mononucleotide, designed as: ON switch for flavin mononucleotide

Sequence | apparent Kd [1] | apparent Kd [2] | apparent Kd [3] | apparent Kd [4]
GUACCUCAAGUGAGGAUAUGUCAUUACCGGUGAAGAUAGAAGGCACAUGAGGAUCACCCAUGUGUGGCUCCGUC | 23.5 nM | 95.8 nM | – | –
UGCAUGGUAGGAUAUACGGAGCAUUAGGGUUUGUUGUGUGGACAUGAGGAUCACCCAUGUAGAAGGGCCGUGCU | 42.8 nM | 65.2 nM | – | –
UUAGCAUACCGAGGAUAUUCAUAUAAUAAAUAAACAUGAGGAUCACCCAUGUGGCGAAAGCCUAGGGAGAAGGCGGAAUGCUAG | – | – | 171 nM | 27.2 nM
UUUAUGUCAGGAUAUGAGUAGUAGAACAAUAGUACUACUACUCAGAAGGGACAUGAGGAUCACCCAUGUUCCUC | 18.2 nM | 98.8 nM | – | –
CCUGUCGCAUGAGGAUAUGGUCAGCUUUGCUGACCAGAAGGCAUGUCAAUAGACAUGAGGAUCACCCAUGUAGUUAAGACAGGA | – | – | 615 nM | 46.7 nM
CGCGAAAGAUUAUUAUGAAUAAACAUGAGGAUCACCCAUGUAUAGGAUAUGCAGUGGAAUACACUGCAGAAGGAUACAUACGCG | 22.2 nM | 123 nM | – | –
GUACUGACAGGAUAUACAUGAGGAUCACCCAUGUCCUUAUGCUGACAAAAGUCAGCGAGUAGAAGGGUCUGUAC | 101 nM | 603 nM | – | –
AACUGACAUGAGGAUCACCCAUGUCAGGAUAUGACUUGAUAGAAAAAAAAAUAUCAUGUCAGAAGGGACAUGAA | 16.4 nM | 13.5 nM | – | –
GCGUCGUCGACUGAUAACAAGCCUAGAAGGCGGACAUGAGGAUCACCCAUGUCUGAUCCUCGGCCCGAGGAUAUAGGUUAAUGG | 28.6 nM | 13.4 nM | – | –
CAAUUUAUAACAGGAUAUGUAUUACAAAAGUUAAUAGAAGGGUUUAAUACAUGAGGAUCACCCAUGUCAUGUGUCAUAAUUACC | 36.7 nM | 29.6 nM | – | –
AUUCCUUGUGUUAGGAUAUGUCACUACCGUAUGCGACAGAAGGAACAUGAGGAUCACCCAUGUGAGUUAGCCGA | 87.5 nM | 24.1 nM | – | –
UGGUCACAUGAGGAUCACCCAUGUCAGGAUAUCUACAUUGAAGCCUCGGCUUCAAUGUAGAGAAGGGAUAUAAU | 65.5 nM | 148 nM | – | –
UGGUACAUGGGAGGAUAUGGGAAGAUACAUGAGGAUCACCCAUGUUUAAGAAUGCCGAGAGGCAACUAGAAGGCCCAUGUACCU | – | – | 1090 nM | 45.8 nM
AUAGGACGAAACAUGAGGAUCACCCAUGUGUUAUAAUUAAUAUAGGAUAUGUUUAUACUUUUUGGGCAGAAGGAUGAUAAUGCU | – | – | 16.6 nM | 14.7 nM
UAGUAUAAGGGCAUUAAACAUGAGGAUCACCCAUGUACGUUAGAGGAUAUGCAUUUCAGUUGAGAGUAGAAGGUUAGAGAAGGG | 45.1 nM | 47.4 nM | – | –
GUCGGAAACGACAAAGUAGCAUAGGAGGAUAUUCAUCCUCACAUGAGGAUCACCCAUGUAAAUUGGGAGAAGGCCUAUGCUACA | – | – | 515 nM | 301 nM
AGCAUGUAAGGAUAUGCAAGUGGUACGGAUAGUACCAGAAAGCAGAAGGUACAUGAGGAUCACCCAUGUGCUCC | 28.2 nM | 55.2 nM | – | –
UAUGCCUUUGUGAGGAUAUACUUUGUUUGGUCGUAGUAGAAGGCACAUGAGGAUCACCCAUGUAGAUUUUUGGU | 27.5 nM | 72.2 nM | – | –
GGAUGACAAAGUCAUCCAAAUCGAACAUGAGGAUCACCCAUGUAGGAUAUGCUACACAAAGUGUAGCAGAAGGACAUGUGCUUU | 42.2 nM | 258 nM | – | –
AAUUUACAUGAGGAUCACCCAUGUGAGGAUAUAUAUACAUGCUUGUUAUUGCGUGUGUGUAGAAGGCGCGUGAU | 64.7 nM | 115 nM | – | –
AGCUAGUCAGGAUAUACGCAAACGAACGAAGCAGUGAAGGGACAUGAGGAUCACCCAUGUAGAAGGGACUAGCA | 24.5 nM | 140 nM | – | –
GCUAGUAUUGCAGGAUAUUGAGAAUAAUUAUUACAAGAAGGGCAUAACAUGAGGAUCACCCAUGUAUUCCUUAGUGAUACUAGC | 6.24 nM | 6.07 nM | – | –
UUUGUUUAUGUGAGGAUAUACUGUUUGUUUUGUUUGUAGAAGGUACAUGAGGAUCACCCAUGUUUUGUAUUUAU | 21.5 nM | 18.8 nM | – | –
ACAUGAGGAUCACCCAUGUAAAAUGAAGAAGGUAUAUACUUGAGGAUCACCCAUGUACAUGGGAGUAAGGAUAUUCUAAUAAUU | – | – | 13.2 nM | 11.3 nM
GCACUGGAUGUAGGAUAUCAGGACGAUAAGUCCUGAGAAGGACAUGAGGAUCACCCAUGUAAACCUCACCAGUGCUAUAAUAUA | 15.5 nM | 21.1 nM | – | –
UUUUAACAUGAGGAUCACCCAUGUGAGGAUAUCGAAAUUUAUAUUAAUAUUAUUUAUACGAGAAGGCACAUUUU | 63.2 nM | 73.4 nM | – | –
CCGAAUAUGCAGGAUAUCGUAUCGGAGACGAUACGAGAAGGGCAAACAUGAGGAUCACCCAUGUUCCUUAACGG | 19.1 nM | 22.5 nM | – | –
GCUGUGGCAUGAGGAUAUGGUCUGCUUUGCAGACCAGAAGGCAUGUCAAUAGACAUGAGGAUCACCCAUGUAGUUAACACAGCA | – | – | 510 nM | 38.6 nM

Sequence | apparent Kd [1] | apparent Kd [2] | apparent Kd [3] | apparent Kd [4]
AUUAUGACCGAGUUAUAACUCUAAACAUGAGGAUCACCCAUGUAGGAUAUCAGCACGAUAAGUGCUGAGAAGGACAUCUCGGUC | 16.4 nM | 18.1 nM | – | –
AGUCGGAGCAGAGGAUAUAUACAUGAGGAUCACCCAUGUAAAUGAGUAAGCUGGAAACAGCAAGUAUAGAAGGCUGCUCCGACA | 18.2 nM | 35.1 nM | – | –
GUUCUUCCUGUAAGGAUAUCCAUGUGUCAGUUUAUGGAGAAGGUACAUGAGGAUCACCCAUGUCACCCGCGUUA | 18.4 nM | 51.2 nM | – | –
UGGCUACAUGAGGAUCACCCAUGUCAGGAUAUGCCGUCGGAUUGCCUUCGUCGUUCGGGUAGAAGGGACUGCGG | 24.6 nM | 24.1 nM | – | –
ACCUUACUGGUCAGGAUAUACAGUCUUUGGUGUGUGUAGAAGGGACAUGAGGAUCACCCAUGUAGGUUGCAUUA | 164 nM | 172 nM | – | –
GUGUAGAUAGGAUAUACGUGAGUCUAGCGAAGCUAGAUUCUACAUGAGGAUCACCCAUGUAGAAGGGUCUACAC | 16.1 nM | 18.6 nM | – | –
ACGUAUCUAGGAUAUACGCUGGGUACUAUUCUCAAGUCAAGACAUGAGGAUCACCCAUGUAGAAGGAGAAGCAA | 41 nM | 98.4 nM | – | –
GAUAGGACAGAGAAGGUACGUGCUAGAGAUACUAGCAAAAUACCUCAACAUGAGGAUCACCCAUGUAAGGAUAUCUGUCCUAUC | 5.7 nM | 6.19 nM | – | –
GCACGUGGACAGAAGGCGACAUGAGGAUCACCCAUGUUGGCUCGGGUAUGACCAAUCCGCAUGAUCGAGGAUAUGUCUGCGGGC | 264 nM | 15.9 nM | – | –
CCUAAGGAGACAGGAUAUAGUGUGGUGGCCGGGCUCCCACGGCGAGCGGCACUAGAAGGGUCACUACAUGAGGAUCACCCAUGU | – | – | 30.3 nM | 15.6 nM
AAAAAGCGAGGAUAUACAUAGCUAAGACGUGUGAGCGAAAAACAUGAGGAUCACCCAUGUAGAAGGCGCAAAAA | 18 nM | 17.9 nM | – | –
CGCUACGUUUCGUAGCAGUGUCAUCGAGAAGGCCCUGACAUGAGGAUCACCCAUGUUCCAAAAUGGGAGGAUAUCGAUGAUACA | – | – | 4.89 nM | 4.99 nM
GAAUACCUAGGAUAUACAUGAGGAUCACCCAUGUCAGUAGACUCGGAAAAGUCUCUCAGUAGAAGGAGGACCAG | 35.2 nM | 79.3 nM | – | –
GGUCGGCGAGGAUAUACAUGAGGAUCACCCAUGUGAUAGAUUGCACGCGUACGUGUAUGUAGAAGGCGCUGACG | 21.8 nM | 200 nM | – | –
GGUGCCAUGUAGAAGGCAGAUCCGAUUCAGAUCUGAGGAUAUACAUGAGGAUCACCCAUGUAAAGGCACCGCACGAGAGUGCAA | 8.12 nM | 9.11 nM | – | –
AGUACUCAAAGAGUACGCGUAAGCACAUGAGGAUCACCCAUGUAGGAUAUGCUACUCAAAGAGUAGUAGAAGGACAUAUUCCUC | 5.85 nM | 7.46 nM | – | –
CCAUGGCUGUAAGGAUAUCUCUGACAAAGUCAGAGAGAAGGUACAUGAGGAUCACCCAUGUGAGGAAAACCACAUUUGCCAUGG | 9.46 nM | 15.7 nM | – | –
GUGCUCGUGUAAGGAUAUGCAGCCGUUUCGGCUGCAGAAGGUACUAUAAUACAUGAGGAUCACCCAUGUCUCUAUUGUUUGGUG | – | – | 120 nM | 153 nM
GGGACUCUAGAAGAGCUGUCGACAUAGGAUAUGAUGUGCGACAUGAGGAUCACCCAUGUAACGAAUUAGAAGGGUGUAGGCAUG | – | – | 228 nM | 114 nM
CCAUGUCUAUGAGGAUAUCCGAAUUAGCGUUUGACAACGAUGAGUUCUCCAGGAGAAGGCAUGGACAUGAGGAUCACCCAUGUA | 29.6 nM | 75.5 nM | – | –
AGAGCCUCGUGAGGAUAUACAUGAGGAUCACCCAUGUAAAUGAAAGAUACGUCGAAACGACGAAUGUAGAAGGCACGAGGCUCA | 17.8 nM | 65.9 nM | – | –
CGCAAUAUACAGAAGGAGUUAUUUAGAGGAUUACUAGGAUAUGUUCACAUGAGGAUCACCCAUGUCAUAUUGGGAUUUAUUGCG | 10 nM | 10.3 nM | – | –
ACUAUACGAGGAUAUACUGUCGGGCCUCAGACAUAAAUAAGACAUGAGGAUCACCCAUGUAGAAGGCGUUUACU | 52.6 nM | 114 nM | – | –
CGAUGGCAUGUAGGAUAUCGAGCUCAAAGAGCUCGAGAAGGACAUGAGGAUCACCCAUGUGCUCACAGACAGUGAGCGCUAUCG | 31.2 nM | 156 nM | – | –
UUUAUUUAGGCAGGAUAUACAUGUAUAUAUAUUUCUUUAUAUCUUAUUACAUGAGGAUCACCCAUGUAGAAGGGCCUUCUUAUC | 30.1 nM | 34.5 nM | – | –
UGGUACAUCAUAGGAUAUCGUGUGUAAACAUGAGGAUCACCCAUGUCAUACGAGAGUAUGUCGAUCGAGAAGGGUGAUGUACCU | – | – | 75.2 nM | 25.8 nM
GUUUGGAGUGGAGGAUAUGCGGACGAACGAUAAGCAGAAGGCCACAUGAGGAUCACCCAUGUCGGCUGUGCCGGGUGGUUGACG | 41.6 nM | 50.8 nM | – | –
